From ChEMBL document CHEMBL1955778, “Design and synthesis of novel 7-aminoquinazoline derivatives: antitumor and anticonvulsant activities” (Bioorg Med Chem Lett, 2012)

Key:
Format in all cases: functional
[1] = test system: Mus musculus; test: Anticonvulsant activity in mouse assessed as protection against pentylenetetrazol-induced seizure at 1 mmol/kg, ip administered 30 min prior to pentylenetetrazol-challenge measured after 60 mins relative to control
[2] = test system: Mus musculus; test: Anticonvulsant activity in mouse assessed as protection against strychnine-induced seizure at 1 mmol/kg, ip administered 30 min prior to strychnine-challenge measured after 60 mins relative to control
[3] = test system: Mus musculus; test: Anticonvulsant activity in mouse assessed as protection against maximal electroshock-induced seizure at 1 mmol/kg, ip administered 30 min prior to maximal electroshock-challenge measured after 60 mins relative to control
[4] = test system: CCRF-CEM; test: Growth inhibition of human CCRF-CEM cells at 10 uM relative to control; settings: read-out: GI
Method in brief: (§1)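 Each cell line in a 60-line human tumour panel exposed to one 10 μM concentration. Growth inhibition percentage computed as 100 minus the percentage activity relative to control.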

[5] = test system: T47D; test: Growth inhibition of human T47D cells at 10 uM relative to control; settings: read-out: GI
Method in brief: (§2)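 Single-dose screen across the 60-cell-line human tumor panel at 10 μM. Growth inhibition is reported as a percentage, taken as 100 minus the % growth relative to untreated control.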

[6] = test system: U-251; test: Growth inhibition of human U251 cells at 10 uM relative to control; settings: read-out: GI; method in brief: as §2
[7] = test system: A498; test: Growth inhibition of human A498 cells at 10 uM relative to control; settings: read-out: GI; method in brief: as §1
[8] = test system: BT-549; test: Growth inhibition of human BT549 cells at 10 uM relative to control; settings: read-out: GI; method in brief: as §1
[9] = test system: RPMI-8226; test: Growth inhibition of human RPMI8226 cells at 10 uM relative to control; settings: read-out: GI; method in brief: as §1
[10] = test system: MOLT-4; test: Growth inhibition of human MOLT4 cells at 10 uM relative to control; settings: read-out: GI; method in brief: as §1
[11] = test system: HL-60(TB); test: Growth inhibition of human HL-60(TB) cells at 10 uM relative to control; settings: read-out: GI
Method in brief: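 Single-dose screen at 10 μM across the 60-cell-line tumour panel. Percent growth inhibition = 100 minus percent growth activity relative to untreated control.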

[12] = test system: SF-295; test: Growth inhibition of human SF295 cells at 10 uM relative to control; settings: read-out: GI; method in brief: as §1
[13] = test system: HT-29; test: Growth inhibition of human HT-29 cells at 10 uM relative to control; settings: read-out: GI; method in brief: as §1
[14] = test system: UACC-62; test: Growth inhibition of human UACC62 cells at 10 uM relative to control; settings: read-out: GI; method in brief: as §2
[15] = test system: MDA-MB-435; test: Growth inhibition of human MDA-MB-435 cells at 10 uM relative to control; settings: read-out: GI; method in brief: as §1
[16] = test system: K562; test: Growth inhibition of human K562 cells at 10 uM relative to control; settings: read-out: GI; method in brief: as §1
[17] = test system: SR; test: Growth inhibition of human SR cells at 10 uM relative to control; settings: read-out: GI; method in brief: as §2
[18] = test system: LOX IMVI; test: Growth inhibition of human LOXIMVI cells at 10 uM relative to control; settings: read-out: GI; method in brief: as §1
[19] = test system: EKVX; test: Growth inhibition of human EKVX cells at 10 uM relative to control; settings: read-out: GI; method in brief: as §1
[20] = test system: Mus musculus; test: Anticonvulsant activity in mouse assessed as protection against picrotoxin-induced seizure at 1 mmol/kg, ip administered 30 min prior to picrotoxin-challenge measured after 60 mins relative to control

Row | Structure (SMILES) | Activity [1] | Activity [2] | Activity [3] | inhibition of growth at 10 µM [4] | inhibition of growth at 10 µM [5] | inhibition of growth at 10 µM [6] | inhibition of growth at 10 µM [7] | inhibition of growth at 10 µM [8] | inhibition of growth at 10 µM [9] | inhibition of growth at 10 µM [10] | inhibition of growth at 10 µM [11] | inhibition of growth at 10 µM [12] | inhibition of growth at 10 µM [13] | inhibition of growth at 10 µM [14] | inhibition of growth at 10 µM [15] | inhibition of growth at 10 µM [16] | inhibition of growth at 10 µM [17] | inhibition of growth at 10 µM [18] | inhibition of growth at 10 µM [19] | Activity [20]
1 | Cc1ccc(S(=O)(=O)Nc2ccc3c(=O)n(-c4ccccc4C)c(C)nc3c2)cc1 | 66% | 0% | 0% | – | – | – | – | – | – | – | – | – | – | – | – | – | – | – | – | –
2 | Cc1ccccc1-n1c(C)nc2cc(NC(=O)c3cccs3)ccc2c1=O | – | – | – | 12.2% | 7.8% | 12% | 9% | 8% | 8% | 25.6% | 19.2% | 6% | 11% | 8% | 6% | 12.8% | 21% | 4.2% | 11% | –
3 | Cc1ccccc1-n1c(C)nc2cc(-n3c(C)nc4ccccc4c3=O)ccc2c1=O | 0% | 0% | 100% | – | – | – | – | – | – | – | – | – | – | – | – | – | – | – | – | 0%
